Only some compounds are listed: those with a hit (about 2.3% of all), similar ones and a draw of the others.
ADAM17 inh = ADAM17 inhibition, QFRET primary screen; P78536; recombinant ADAM17, EDANS/DABCYL FRET peptide cleavage; inhibition, % at 6.95 µM; 370,000 tested, 0.83% active;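 active means inhibition above the mean of compounds lying between control limits plus 3 SD, set per campaign, cut at about 8.5% in these data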;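 further: 0% = DMSO-only wells as the low control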
PLCg1 inh = blocks human PLC-gamma1 enzyme activity. P19174. purified PLC-gamma1, fluorogenic substrate, fluorescence. inhibition, % at 12.2 µM. 370,000 tested, 0.84% active. AID 720700; in the data active means inhibition above about 9.5%
ADAM10 inh = inhibits human ADAM10; O14672; recombinant ADAM10, EDANS/DABCYL FRET peptide cleavage, 3 h; inhibition, % at 7 µM; 370,000 tested, 0.62% active; AID 720582;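 active means inhibition above a per-campaign cutoff equal to the mean of compounds falling between control-based bounds plus 3 SD, cut at about 20% in these data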;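 further: 0% = DMSO wells while the 100% control is not disclosed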
Target sequence (O14672 214-748 limits assumed): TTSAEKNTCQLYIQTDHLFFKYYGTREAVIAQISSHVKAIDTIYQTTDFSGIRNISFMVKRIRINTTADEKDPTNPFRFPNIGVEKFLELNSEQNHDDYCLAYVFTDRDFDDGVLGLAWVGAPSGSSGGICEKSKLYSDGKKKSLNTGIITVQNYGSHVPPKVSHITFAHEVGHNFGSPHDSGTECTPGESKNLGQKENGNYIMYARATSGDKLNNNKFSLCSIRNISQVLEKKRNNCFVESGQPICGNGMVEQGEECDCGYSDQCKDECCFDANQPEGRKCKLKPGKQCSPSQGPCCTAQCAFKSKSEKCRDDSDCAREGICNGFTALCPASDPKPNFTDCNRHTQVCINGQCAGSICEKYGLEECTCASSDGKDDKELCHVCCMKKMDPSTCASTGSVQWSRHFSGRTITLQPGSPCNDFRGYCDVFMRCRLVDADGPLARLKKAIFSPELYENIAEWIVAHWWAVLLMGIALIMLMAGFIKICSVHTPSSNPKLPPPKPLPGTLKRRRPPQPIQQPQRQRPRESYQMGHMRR
PLCb3 inh = blocks human PLC-beta3 enzyme activity | 370,000 tested, 0.18% active | Purified PLC-beta3, fluorogenic substrate, fluorescence | inhibition, % at 12.2 µM; in the data active means inhibition above about 11%;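 further: 0% = median of compound wells on plate and 100% = full blocker control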
TbMetRS inhib = blocks T. brucei methionyl-tRNA synthetase activity. AID 624268. purified T. brucei MetRS, ATP depletion, Kinase-Glo luminescence. 360,000 tested, 0.4% active. inhibition, % at 11.9 µM;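 active means inhibition above a per-plate cutoff of the control wells' mean inhibition plus 3 SD, cut at about 5.5% in these data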;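 further: 0% = DMSO wells median and 100% = median of wells with control inhibitor compound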
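Assay system: T. brucei methionyl-tRNA synthetase, purified | Medium: HEPES buffer with MgCl2, KCl, DTT, spermine, BSA, pyrophosphatase | Compound: 11.9 µM single point | Incubation: 15 min enzyme-compound preincubation, 2 h reaction, 10 min detection, 25 °C | Measured by: Kinase-Glo luciferase luminescence reporting remaining unconsumed ATP | Measure: % inhibition normalized to control-well medians | Replication: Singlicate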
ADAM10 confirm = confirmation of inhibitors of human ADAM10; shares compounds with ADAM10 inh; ADAM10 QFRET peptide cleavage, EDANS fluorescence; inhibition, % at 6.95 µM; 2,100 tested, 1% active; AID 743208;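 active means inhibition above about 20% chosen separately for each screening run, limit read from the data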;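 further: 0% = DMSO wells and 100% = marimastat wells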
ADAM17 counter = ADAM17 inhibition, counter-screen for ADAM10 exosite hits; shares compounds with ADAM10 inh; ADAM17 QFRET peptide cleavage, EDANS fluorescence; inhibition, % at 6.95 µM; 2,100 tested, 0.5% active;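 active means mean triplicate inhibition above the solvent-only control wells' mean plus 3 SD, cut at about 12% in these data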;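 further: 0% = DMSO wells and 100% = marimastat wells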
* = called active by the depositor.

Screening O=C(NCCCN1CCOCC1)C(c1ccccc1)c1ccccc1 returned ADAM17 inh -1.9, PLCg1 inh -4.3, ADAM10 inh 2.7, PLCb3 inh -6.4 and TbMetRS inhib 0.4.
COc1ccc(-c2nc(CCNS(=O)(=O)c3ccc4c(c3)OCCO4)cs2)cc1 was read as ADAM17 inh -13.1, PLCg1 inh -1.4, ADAM10 inh -44.2, PLCb3 inh -5.0 and TbMetRS inhib -0.1.
For CC(C)CC(NS(=O)(=O)OCC(Cl)(Cl)Cl)c1ccccc1 (configuration not stated) the results were ADAM17 inh 4.1, PLCg1 inh -2.1, ADAM10 inh 20.4*, PLCb3 inh 4.2, TbMetRS inhib -0.1, ADAM10 confirm 6.0 and ADAM17 counter 1.8.
Screening O=c1c(Cl)c(NCc2ccccc2)cnn1C12CC3CC(CC(C3)C1)C2 returned ADAM17 inh 2.8, PLCg1 inh 2.9, ADAM10 inh -4.7, PLCb3 inh 3.6 and TbMetRS inhib -0.6.
`O=C(Cc1cccc2ccccc12)Nc1ccccc1C(=O)O` gave ADAM17 inh -3.8, PLCg1 inh -5.8, ADAM10 inh -13.8, PLCb3 inh -18.3 and TbMetRS inhib -0.2.
Screening O=C(NCCn1cc(SCc2ccccc2)c2ccccc21)c1c(F)cccc1F returned ADAM17 inh 6.8, PLCg1 inh 0.2, ADAM10 inh 23.9*, PLCb3 inh -2.5, TbMetRS inhib -0.4, ADAM10 confirm 5.3 and ADAM17 counter 2.6.
For CCN(C(=O)CSc1nc2ccc(C)cc2[nH]1)C1CCS(=O)(=O)C1 (configuration not stated) the results were ADAM17 inh 1.1, PLCg1 inh 2.6, ADAM10 inh -10.1, PLCb3 inh 0.2 and TbMetRS inhib 0.3.
`Cc1ccc(C(c2cc(Br)ccc2O)N2CCSCC2)cc1` (configuration not stated) gave ADAM17 inh 6.4, PLCg1 inh 4.0, ADAM10 inh 24.9*, PLCb3 inh 3.2, TbMetRS inhib 0.7, ADAM10 confirm 1.4 and ADAM17 counter 0.2.
`FC(F)Sc1ccc(NC(=S)NCC2CCCCC2)cc1` gave ADAM17 inh 6.8, PLCg1 inh 0.7, ADAM10 inh 30.7*, PLCb3 inh 0.4, TbMetRS inhib 0.2, ADAM10 confirm 1.7 and ADAM17 counter 1.4.
COc1ccc(N2CCN(C3CC(=O)N(Cc4ccccc4)C3=O)CC2)cc1 (configuration not stated) was read as ADAM17 inh -5.7, PLCg1 inh -0.8, ADAM10 inh 1.8, PLCb3 inh -9.3 and TbMetRS inhib -0.5.
CCCn1cc(CN2CCC(N3CCC(C(=O)N4CCOCC4)CC3)CC2)c(C)n1 was read as ADAM17 inh -7.6, PLCg1 inh -0.4, ADAM10 inh -2.4, PLCb3 inh -5.9 and TbMetRS inhib -1.1.
Screening C[C@@H](c1ccccc1)N1C[C@@H](COCc2ccccc2)Oc2cc(N3CCC[C@H]3C(N)=O)ccc2S1(=O)=O returned ADAM17 inh 6.9, PLCg1 inh 6.2, ADAM10 inh 21.8*, PLCb3 inh 4.8, TbMetRS inhib -1.1, ADAM10 confirm 5.3 and ADAM17 counter 1.0.
Screening Cc1cc(C)c(O)c(-c2cc(C(=O)Nc3ccc(S(=O)(=O)N4CCOCC4)cc3)[nH]n2)c1 returned ADAM17 inh 7.9, PLCg1 inh 1.9, ADAM10 inh 21.1*, PLCb3 inh -1.6, TbMetRS inhib 4.5, ADAM10 confirm 5.8 and ADAM17 counter 2.0.
`Cc1ccc(C(=O)COC(=O)c2cccc(NC(=O)c3ccc([N+](=O)[O-])cc3[N+](=O)[O-])c2)cc1` gave ADAM17 inh 4.4, PLCg1 inh 1.9, ADAM10 inh 25.0*, PLCb3 inh 4.4, TbMetRS inhib -0.9, ADAM10 confirm 6.1 and ADAM17 counter 1.5.
`COc1ccc(S(=O)(=O)NCc2ccccn2)cc1Br` gave ADAM17 inh 4.9, PLCg1 inh 7.6, ADAM10 inh 22.7*, PLCb3 inh 2.9, TbMetRS inhib -0.4, ADAM10 confirm -1.6 and ADAM17 counter 0.3.
